From ChEMBL document CHEMBL1141286, “Benzochromenones from the marine crinoid Comantheria rotula inhibit hypoxia-inducible factor-1 (HIF-1) in cell-based reporter assays and differentially suppress the growth of certain tumor cell lines” (J Nat Prod, 2007)

Tests used:
HOP-62 = experiment: Growth inhibition of human HOP62 cells; format: functional; settings: for CC50: read-out: Log LC50 (the source's name) (converted); for TGI: read-out: Log TGI (converted)
[1] = Inhibition of luciferase at 30 uM
Outline: (§1)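 Purified recombinant firefly luciferase (QuantiLum, 46.8 μg mL−1) mixed with compound in passive lysis buffer containing BSA (1 mg mL−1); equal volume of luciferase substrate added, light output read; percentage inhibition relative to DMSO control; concentration-response curves up to 30 μM.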

HL-60 = experiment: Growth inhibition of human HL60 cells; format: functional; settings: for TGI: read-out: Log TGI (converted)
SNB-19 = experiment: Growth inhibition of human SNB19 cells; format: functional; settings: for TGI: read-out: Log TGI (converted)
MDA-MB-435 = experiment: Growth inhibition of human MDA-MB-435 cells; format: functional; settings: for TGI: read-out: Log TGI (converted)
CAKI-1 = experiment: Growth inhibition of human CAKI1 cells; format: functional; settings: for TGI: read-out: Log TGI (converted)
RPMI-8226 = experiment: Growth inhibition of human RPMI8226 cells; format: functional; settings: for CC50: read-out: Log LC50 (the source's name) (converted); for TGI: read-out: Log TGI (converted)
UO-31 = experiment: Growth inhibition of human UO31 cells; format: functional; settings: for TGI: read-out: Log TGI (converted)
MDA-MB-231 = experiment: Growth inhibition of human MDA-MB-231 cells; format: functional; settings: for TGI: read-out: Log TGI (converted)
Hs-578T = experiment: Growth inhibition of human HS578T cells; format: functional; settings: for TGI: read-out: Log TGI (converted)
SN12C = experiment: Growth inhibition of human SN12C cells; format: functional; settings: for TGI: read-out: Log TGI (converted)
MOLT-4 = experiment: Growth inhibition of human MOLT4 cells; format: functional; settings: for CC50: read-out: Log LC50 (the source's name) (converted); for TGI: read-out: Log TGI (converted)
[2] = Inhibition of HIF1 activation in PC3 cells by TK-luciferase assay; format: cell-based; settings: Homo sapiens, PC-3
Outline: (§2)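 HIF-1 reporter (pHRE-TK-Luc) assays in transfected PC-3 or T47D cells; HIF-1 induced by hypoxia or by the hypoxia mimetic 1,10-phenanthroline (10 μM); compounds at half-log concentrations; luciferase activity measured; IC50 from experiments in triplicate.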

OVCAR-5 = experiment: Growth inhibition of human OVACAR5 cells; format: functional; settings: for TGI: read-out: Log TGI (converted)
BT-549 = experiment: Growth inhibition of human BT549 cells; format: functional; settings: for TGI: read-out: Log TGI (converted)
NCI-H226 = experiment: Growth inhibition of human NCI-H226 cells; format: functional; settings: for CC50: read-out: Log LC50 (the source's name) (converted); for TGI: read-out: Log TGI (converted)
RXF 393 = experiment: Growth inhibition of human RXF393 cells; format: functional; settings: for TGI: read-out: Log TGI (converted)
LOX IMVI = experiment: Growth inhibition of human LOXIMVI cells; format: functional; settings: for TGI: read-out: Log TGI (converted)
NCI-H23 = experiment: Growth inhibition of human NCI-H23 cells; format: functional; settings: for CC50: read-out: Log LC50 (the source's name) (converted); for TGI: read-out: Log TGI (converted)
NCI-H322M = experiment: Growth inhibition of human NCI-H322M cells; format: functional; settings: for CC50: read-out: Log LC50 (the source's name) (converted); for TGI: read-out: Log TGI (converted)
K562 = experiment: Growth inhibition of human K562 cells; format: functional; settings: for CC50: read-out: Log LC50 (the source's name) (converted); for TGI: read-out: Log TGI (converted)
TK-10 = experiment: Growth inhibition of human TK10 cells; format: functional; settings: for TGI: read-out: Log TGI (converted)
[3] = biological target: Hypoxia inducible factors; HIF-1-alpha, HIF-2-alpha (Homo sapiens, UniProt Q16665+Q99814); experiment: Inhibition of HIF1 activation in human T47D cells by TK-luciferase assay; format: cell-based; outline: as §2
U-251 = experiment: Growth inhibition of human U251 cells; format: functional; settings: for TGI: read-out: Log TGI (converted)
SNB-75 = experiment: Growth inhibition of human SNB75 cells; format: functional; settings: for TGI: read-out: Log TGI (converted)
HCC 2998 = experiment: Growth inhibition of human HCC2998 cells; format: functional; settings: for CC50: read-out: Log LC50 (the source's name) (converted); for TGI: read-out: Log TGI (converted)
[4] = Inhibition of luciferase; outline: as §1

## CCCc1cc(=O)c2c(O)c3c(OC)cc(O)cc3cc2o1
HOP-62
  GI50: 22.9 µM
  CC50: > 100 µM
  TGI: 56.2 µM
[1]
  inhibition: 48%
HL-60
  GI50: 30.9 µM
  LC50: > 100 µM
  TGI: 61.7 µM
SNB-19
  GI50: 32.4 µM
  LC50: 100 µM
  TGI: 100 µM
MDA-MB-435
  GI50: 20.9 µM
  LC50: > 100 µM
  TGI: 57.5 µM
CAKI-1
  GI50: 30.2 µM
  LC50: > 100 µM
  TGI: > 100 µM
RPMI-8226
  GI50: 14.5 µM
  CC50: > 100 µM
  TGI: 43.7 µM
UO-31
  GI50: 16.2 µM
  LC50: > 100 µM
  TGI: 42.7 µM
MDA-MB-231
  GI50: 15.5 µM
  LC50: > 100 µM
  TGI: 45.7 µM
Hs-578T
  GI50: 25.1 µM
  LC50: > 100 µM
  TGI: 67.6 µM
SN12C
  GI50: 19.1 µM
  LC50: > 100 µM
  TGI: 50.1 µM
MOLT-4
  CC50: > 100 µM
[2]
  IC50: 1 µM
OVCAR-5
  GI50: 25.1 µM
  LC50: > 100 µM
  TGI: 60.3 µM
BT-549
  GI50: 18.2 µM
  LC50: 95.5 µM
  TGI: 41.7 µM
NCI-H226
  GI50: 17.8 µM
  CC50: > 100 µM
  TGI: 45.7 µM
RXF 393
  GI50: 18.2 µM
  LC50: > 100 µM
  TGI: 47.9 µM
LOX IMVI
  GI50: 16.6 µM
  LC50: 63.1 µM
  TGI: 32.4 µM
NCI-H23
  GI50: 22.4 µM
  CC50: > 100 µM
  TGI: 49 µM
NCI-H322M
  GI50: 26.3 µM
  CC50: > 100 µM
  TGI: > 100 µM
K562
  GI50: 18.2 µM
  CC50: > 100 µM
  TGI: 56.2 µM
TK-10
  GI50: 30.2 µM
  LC50: > 100 µM
  TGI: > 100 µM
[3]
  IC50: 1.7 µM
U-251
  GI50: 16.2 µM
  LC50: 95.5 µM
  TGI: 38.9 µM
SNB-75
  GI50: 30.9 µM
  LC50: > 100 µM
  TGI: 74.1 µM

## COc1cc(O)cc2cc3oc(C)cc(=O)c3c(OC)c12 [COMANTHERIN]
HOP-62
  GI50: > 100 µM
  CC50: > 100 µM
  TGI: > 100 µM
HL-60
  GI50: > 100 µM
  LC50: > 100 µM
  TGI: > 100 µM
SNB-19
  GI50: > 100 µM
  LC50: > 100 µM
  TGI: > 100 µM
MDA-MB-435
  GI50: > 100 µM
  LC50: > 100 µM
  TGI: > 100 µM
CAKI-1
  GI50: > 100 µM
  LC50: > 100 µM
  TGI: > 100 µM
UO-31
  GI50: > 100 µM
  LC50: > 100 µM
  TGI: > 100 µM
MDA-MB-231
  GI50: > 100 µM
  LC50: > 100 µM
  TGI: > 100 µM
Hs-578T
  GI50: 21.9 µM
  LC50: > 100 µM
  TGI: > 100 µM
SN12C
  GI50: > 100 µM
  LC50: > 100 µM
  TGI: > 100 µM
MOLT-4
  GI50: > 100 µM
  CC50: > 100 µM
  TGI: > 100 µM
[2]
  IC50: 10 µM
OVCAR-5
  GI50: > 100 µM
  LC50: > 100 µM
  TGI: > 100 µM
BT-549
  GI50: 74.1 µM
  LC50: > 100 µM
  TGI: > 100 µM
NCI-H226
  GI50: > 100 µM
  CC50: > 100 µM
  TGI: > 100 µM
RXF 393
  GI50: > 100 µM
  LC50: > 100 µM
  TGI: > 100 µM
LOX IMVI
  GI50: > 100 µM
  LC50: > 100 µM
  TGI: > 100 µM
NCI-H23
  GI50: > 100 µM
  CC50: > 100 µM
  TGI: > 100 µM
NCI-H322M
  GI50: > 100 µM
  CC50: > 100 µM
  TGI: > 100 µM
K562
  GI50: 47.9 µM
  CC50: > 100 µM
  TGI: > 100 µM
TK-10
  GI50: > 100 µM
  LC50: > 100 µM
  TGI: > 100 µM
HCC 2998
  GI50: > 100 µM
  CC50: > 100 µM
  TGI: > 100 µM
[3]
  IC50: 2.9 µM
U-251
  GI50: 100 µM
  LC50: > 100 µM
  TGI: > 100 µM
SNB-75
  GI50: > 100 µM
  LC50: > 100 µM
  TGI: > 100 µM

## CCCc1cc(=O)c2c(OC)c3c(OC)cc(O)c(Oc4c(O)cc(OC)c5c(OC)c6c(=O)cc(CCC)oc6cc45)c3cc2o1
HOP-62
  GI50: 2.57 µM
  CC50: 28.2 µM
  TGI: 8.13 µM
HL-60
  GI50: 3.89 µM
  LC50: 79.4 µM
  TGI: 11.2 µM
SNB-19
  GI50: 15.8 µM
  LC50: 55 µM
  TGI: 29.5 µM
MDA-MB-435
  GI50: 2.24 µM
  LC50: 15.8 µM
  TGI: 5.13 µM
CAKI-1
  GI50: 11 µM
  LC50: 47.9 µM
  TGI: 22.9 µM
RPMI-8226
  GI50: 4.9 µM
  CC50: 70.8 µM
  TGI: 21.4 µM
UO-31
  GI50: 6.61 µM
  LC50: 45.7 µM
  TGI: 19.5 µM
[4]
  IC50: 2.4 µM
MDA-MB-231
  GI50: 6.31 µM
  LC50: 53.7 µM
  TGI: 21.4 µM
Hs-578T
  GI50: 5.89 µM
  LC50: 100 µM
  TGI: 69.2 µM
SN12C
  GI50: 2.09 µM
  LC50: 14.1 µM
  TGI: 4.79 µM
MOLT-4
  GI50: 3.24 µM
  CC50: 97.7 µM
  TGI: 11.5 µM
[2]
  IC50: 10 µM
OVCAR-5
  GI50: 7.08 µM
  LC50: 100 µM
  TGI: 30.9 µM
BT-549
  GI50: 3.09 µM
  LC50: 34.7 µM
  TGI: 11.2 µM
NCI-H226
  GI50: 16.2 µM
  CC50: 79.4 µM
  TGI: 35.5 µM
RXF 393
  GI50: 1.62 µM
  LC50: 30.2 µM
  TGI: 5.62 µM
LOX IMVI
  GI50: 3.47 µM
  LC50: 41.7 µM
  TGI: 11.5 µM
NCI-H23
  GI50: 2.45 µM
  CC50: 33.9 µM
  TGI: 6.92 µM
NCI-H322M
  GI50: 13.5 µM
  CC50: 55 µM
  TGI: 27.5 µM
K562
  GI50: 4.79 µM
  CC50: 58.9 µM
  TGI: 14.8 µM
TK-10
  GI50: 17 µM
  LC50: 57.5 µM
  TGI: 31.6 µM
HCC 2998
  GI50: 13.5 µM
  CC50: 56.2 µM
  TGI: 27.5 µM
[3]
  IC50: 7.3 µM
U-251
  GI50: 4.68 µM
  LC50: 41.7 µM
  TGI: 15.8 µM
SNB-75
  GI50: 2.95 µM
  LC50: 30.2 µM
  TGI: 8.71 µM
